# Measurements from ChEMBL document CHEMBL3425456, “Boronic acid-containing CXCR1/2 antagonists: Optimization of metabolic stability, in vivo evaluation, and a proposed receptor binding model” (Bioorg Med Chem Lett, 2015).
# Activity calls are given as the source filed them. The rule behind the calls is not given here.
# Legend:
# [1] = molecular target: T1, C-X-C chemokine receptor type 2 (Homo sapiens, UniProt P25025); assay: Inhibition of CXCR2 (unknown origin) transfected with RBL cells; type: cell-based
# T1 sequence (P25025 whole entry): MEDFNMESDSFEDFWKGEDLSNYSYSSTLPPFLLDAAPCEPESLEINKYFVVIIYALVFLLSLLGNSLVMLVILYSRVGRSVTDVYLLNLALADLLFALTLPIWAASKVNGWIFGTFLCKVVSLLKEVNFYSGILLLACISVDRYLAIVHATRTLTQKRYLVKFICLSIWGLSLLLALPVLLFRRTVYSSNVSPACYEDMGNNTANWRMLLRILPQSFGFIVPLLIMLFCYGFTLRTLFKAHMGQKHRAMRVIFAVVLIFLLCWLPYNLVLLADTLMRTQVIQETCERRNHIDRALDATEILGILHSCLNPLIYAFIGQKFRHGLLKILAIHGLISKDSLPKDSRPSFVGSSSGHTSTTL
# Method in brief: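 RBL cells stably transfected with CXCR2 were used to measure antagonist activity at the receptor.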
# [2] = Metabolic stability in monkey liver microsomes assessed as compound remaining at 1 uM after 60 mins by LC-MS analysis; type: ADME, Macaca mulatta; details: rhesus monkey, 1 h
# Method in brief: (§1)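 Compound at 1 µM was incubated with rat or monkey liver microsomes for 60 min at 37°C. Samples taken at 0 and 60 min were analysed by LC-MS for % parent remaining.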
# [3] = molecular target: T1, C-X-C chemokine receptor type 2; assay: Inhibition of CXCR2 (unknown origin) expressed in PathHunter celline by beta-arrestin assay
# [4] = molecular target: T2, C-X-C chemokine receptor type 1 (Homo sapiens, UniProt P25024); assay: Inhibition of CXCR1 (unknown origin) transfected with RBL cells; type: cell-based
# T2 sequence (P25024 whole entry): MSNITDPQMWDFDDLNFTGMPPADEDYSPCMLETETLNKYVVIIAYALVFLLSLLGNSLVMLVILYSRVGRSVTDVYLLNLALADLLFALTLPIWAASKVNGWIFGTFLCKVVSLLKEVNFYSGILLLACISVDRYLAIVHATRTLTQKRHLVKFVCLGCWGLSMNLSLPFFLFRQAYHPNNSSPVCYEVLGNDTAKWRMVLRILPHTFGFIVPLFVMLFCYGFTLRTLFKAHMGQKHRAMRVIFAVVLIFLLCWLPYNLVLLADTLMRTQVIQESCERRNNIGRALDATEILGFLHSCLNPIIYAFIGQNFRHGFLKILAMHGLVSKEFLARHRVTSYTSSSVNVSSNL
# [5] = molecular target: T3, Interleukin-8 receptors, CXCR1/CXCR2 (Homo sapiens, UniProt P25025+P25024); assay: Antagonist activity at CXCR1/CXCR2 in human PMN cells assessed as inhibition of GROalpha-mediated intracellular calcium release; type: functional, cell-based
# T3 sequence (P25025 whole entry): T1 sequence (P25025 whole entry)
# T3 sequence (P25024 whole entry): T2 sequence (P25024 whole entry)
# [6] = test system: Rattus norvegicus; assay: AUC in rat at 1 mg/kg, iv by LC-MS/MS analysis; type: ADME, organism-based, Plasma; parameters: dose 1 mg/kg, route intravenous; details: in vivo
# Method in brief: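 Rats were dosed intravenously at 1 mg/kg. Plasma levels were measured by LC-MS/MS against a calibration curve of compound spiked into rat plasma and run alongside the samples. AUC was taken from the plasma concentration vs. time curve.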
# [7] = test system: Rattus norvegicus; assay: AUC in rat at 1 mg/kg, po by LC-MS/MS analysis; type: ADME, organism-based, Plasma; parameters: dose 1 mg/kg, route oral; details: in vivo, BLD = below limit of detection
# Method in brief: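 Rats were dosed at 1 mg/kg by oral gavage. Plasma levels were measured by LC-MS/MS against a concurrently run calibration curve of compound spiked into rat plasma.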
# [8] = test system: Liver microsome; assay: Metabolic stability in rat liver microsomes assessed as compound remaining at 1 uM after 60 mins by LC-MS analysis; type: ADME; details: 1 h; method in brief: as §1
# [9] = test system: Rattus norvegicus; assay: Inhibition of lung leakage in ozone Sprague-Dawley rat model of pulmonary inflammation at 1 mg/kg, iv after 24 hrs; type: functional, organism-based; parameters: dose 1 mg/kg
# Method in brief: (§2)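 Sprague-Dawley rats, n = 4 per group, were dosed iv at 1 mg/kg (or vehicle) at t = 0, 5 and 9 h. They were exposed to air or 1 ppm ozone for 4 h and sacrificed at 24 h for bronchoalveolar lavage. BALF cells were Wright-Giemsa stained and counted (PMNs, macrophages). BALF protein was measured by Bradford assay as lung leakage.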
# [10] = test system: Rattus norvegicus; assay: Inhibition of neutrophil influx in ozone Sprague-Dawley rat model of pulmonary inflammation assessed as decrease in PMN influx into lungs at 1 mg/kg, iv after 24 hrs; type: functional, organism-based; parameters: dose 1 mg/kg; method in brief: as §2
# [11] = test system: Rattus norvegicus; assay: Inhibition of macrophage influx in ozone Sprague-Dawley rat model of pulmonary inflammation at 1 mg/kg, iv after 24 hrs; type: functional, organism-based; parameters: dose 1 mg/kg; method in brief: as §2
compound,measurement,setting,value
O=C(Nc1ccc(F)cc1)c1ccc(SCc2ccccc2B(O)O)nc1,IC50,[1],356 nM
same,Stability,[2],25%
same,IC50,[3],730 nM
same,IC50,[4],903 nM
same,IC50,[5],38 nM
same,AUC,[6],0.39 µM·h
same,AUC,[7],BLD
same,Stability,[8],37%
COc1ccc(B(O)O)c(CSc2ccc(C(=O)Nc3ccc(F)cc3)cn2)c1,IC50,[5],80 nM
O=C(Nc1ccc(F)cc1)c1ccc(SCc2cc3c(cc2B(O)O)OCO3)nc1,IC50,[5],> 10000 nM
COc1cc(CSc2ccc(C(=O)Nc3ccc(F)cc3)cn2)c(B(O)O)cc1OC,IC50,[5],> 10000 nM
O=C(Nc1ccc(F)cc1)c1ccc(SCc2cc(OC(F)(F)F)ccc2B(O)O)nc1,Stability,[2],95%
same,inhibition,[9],Active
same,inhibition,[10],Active
same,AUC,[6],5.4 µM·h
same,AUC,[7],BLD
same,inhibition,[11],Active
same,Stability,[8],92%
O=C(Nc1ccc(F)cc1)c1ccc(SCc2cc(F)ccc2B(O)O)nc1,IC50,[5],52 nM
O=C(Nc1ccc(F)cc1)c1ccc(SCc2cccc(B(O)O)c2)nc1,IC50,[5],1220 nM
O=C(Nc1ccc(F)cc1)c1ccc(SCc2ccc(B(O)O)cc2)nc1,IC50,[5],90 nM
O=C(Nc1ccc(F)cc1)c1ccc(SCCCCB(O)O)nc1,IC50,[5],689 nM
O=C(Nc1ccc(F)cc1)c1ccc(SCCc2ccccc2B(O)O)nc1,IC50,[5],387 nM
